Five compounds from ChEMBL document CHEMBL3228029, “Blood glucose lowering sulfonamides with asymmetric carbon atoms. 3. Related N-substituted carbamoylbenzoic acids” (J Med Chem, 1979) can be followed below.

Active and inactive are the calls of the source. The rule behind the calls is not given here.

In data set [1] the test system is Rattus norvegicus. Put plainly: Hypoglycemic activity in iv dosed rat measured after 1 hr by GOD-Perid method. The format is functional. In short, it runs like this: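 Fed female rats received the compound iv as its Na salt in 0.9% saline at four doses. Blood was sampled 1 h post-injection and glucose measured enzymatically (GOD-Perid). Changes were expressed as percent of the control group, and linear dose-response curves were fitted. ED50 is the dose for 50% reduction of the mean control value, with 95% confidence limits.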

For data set [2], the system named is Rattus norvegicus. The data set can be described thus: Hypoglycemic activity in rat at 20 to 375 mg/kg, iv measured after 3 hrs by GOD-Perid method. The class given is functional, organism-based. In short, it runs like this:
(§1)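 Female rats in the fed state were injected iv with the Na salt dissolved in 0.9% saline at four graded doses. Blood samples were taken at 1 and 3 h, and glucose was determined enzymatically by the GOD-Perid method. Effects were expressed relative to the control group (percent control value).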

The test system of data set [3] is Rattus norvegicus. Put plainly: Hypoglycemic activity in rat at 0.0064 to 0.1 mg/kg, iv measured after 3 hrs by GOD-Perid method. The class given is functional, organism-based. In short, it runs like this:
as §1

In data set [4] the test system is Rattus norvegicus. The data set can be described thus: Hypoglycemic activity in rat at 0.16 to 2.5 mg/kg, iv measured after 3 hrs by GOD-Perid method. The class given is functional, organism-based. In short, it runs like this:
as §1

Data set [5] concerns Rattus norvegicus. The data set can be described thus: Hypoglycemic activity in rat at 9.6 to 150 mg/kg, iv measured after 3 hrs by GOD-Perid method. The class given is functional, organism-based. In short, it runs like this:
as §1

Data set [6] has as its system Rattus norvegicus. Put plainly: Hypoglycemic activity in rat at 40 to 937.5 mg/kg, iv measured after 3 hrs by GOD-Perid method. The class given is functional, organism-based. In short, it runs like this:
as §1

The subject of data set [7] is Rattus norvegicus. Put plainly: Toxicity in rat assessed as suvival at 937.5 mg/kg, iv. The format is organism-based. Conditions: in vivo. More on the design: dose 937.5 mg/kg, route intravenous. In short, it runs like this: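 Survival was recorded in fed female rats after iv injection of the Na salt in 0.9% saline as the top dose of a four-dose series. Blood glucose was sampled at 1 and 3 h.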

`COc1ccc(F)cc1[C@H](C)NC(=O)Cc1ccc(C(=O)O)cc1` came in with an ED50 in the data set with Rattus norvegicus [1] of 63.9 mg/kg. The outcome with Rattus norvegicus [2] was inactive.
`COc1ccc(F)cc1[C@H](C)NC(=O)Cc1ccc(S(=O)(=O)Nc2ncc(CC(C)C)cn2)cc1` [GLIFLUMIDE] returned an ED50 in the data set with Rattus norvegicus [1] of 0.02 mg/kg. The result in the data set on Rattus norvegicus [3] was inactive.
For the compound `COc1ccc(F)cc1[C@@H](C)NC(=O)Cc1ccc(S(=O)(=O)Nc2ncc(CC(C)C)cn2)cc1`, the median effective dose (ED50) with Rattus norvegicus [1] amounted to 0.81 mg/kg. Also, the outcome in the data set on Rattus norvegicus [4] was inactive.
Turning to `COCCOc1cnc(NS(=O)(=O)c2ccccc2)nc1` [GLYMIDINE], the 50% effective dose (ED50) with Rattus norvegicus [1] is 69.7 mg/kg. Besides, the outcome with Rattus norvegicus [5] was inactive.
`COc1ccc(F)cc1[C@@H](C)NC(=O)Cc1ccc(C(=O)O)cc1`: in the data set on Rattus norvegicus [1], the 50% effect level (ED50) was put at a dose of 1180 mg/kg. In addition, in the data set on Rattus norvegicus [6], the outcome was inactive. In the data set on Rattus norvegicus [7], the Activity result is on record as “Toxic”.

The ED50 is the dose that gives a 50% effect, or the effect in half of the subjects. Read a high ED50 as weaker potency.
